Experimental data from ChEMBL document CHEMBL4406822, “Neuroactive Steroid N-Methyl-d-aspartate Receptor Positive Allosteric Modulators: Synthesis, SAR, and Pharmacological Activity” (J Med Chem, 2019).
Calls of active or inactive are those of the source. No cut-off for these calls is given here.

How the values were obtained:
[1] = target: T1, Glutamate NMDA receptor; GRIN1/GRIN2A (Homo sapiens, UniProt Q05586+Q12879); experiment: Positive allosteric modulation of recombinant human GluN1/GluN2A receptor stably expressed in HEK293 cells assessed as increase in glycine/L-glutamate-induced channel current at -70 mV holding potential by IonWork […] method; format: cell-based
Summary of the method: (§1)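 Stable HEK293 lines expressing GluN1/GluN2A or GluN1/GluN2B, measured by automated whole-cell patch clamp (Ionworks Barracuda). Cells were held at -70 mV and stepped to -45 mV during agonist application (EC20 L-glutamate plus 50 µM glycine). The test article was first pre-applied alone for 5 min, then co-applied with agonist to record potentiation. Concentration-response percent potentiation gave EC50 and Emax.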

[2] = target: T1, Glutamate NMDA receptor; GRIN1/GRIN2A; experiment: Positive allosteric modulation of recombinant human GluN1/GluN2A receptor stably expressed in HEK293 cells assessed as increase in glycine/L-glutamate-induced channel current at -70 mV holding potential by IonWork […] method relative to control; format: cell-based; summary of the method: as §1
[3] = target: T2, Glutamate NMDA receptor; GRIN1/GRIN2B (Homo sapiens, UniProt Q05586+Q13224); experiment: Positive allosteric modulation of recombinant human GluN1/GluN2B receptor stably expressed in HEK293 cells assessed as increase in glycine/L-glutamate-induced channel current at -70 mV holding potential by IonWork […] method; format: cell-based; summary of the method: as §1
[4] = Stability in human liver microsomes; format: ADME, Microsome; settings: read-out: Stability
[5] = Stability in rat liver microsomes; format: ADME, Microsome; settings: read-out: Stability
[6] = Clearance in iv dosed rat; format: ADME, organism-based; settings: in vivo
[7] = Volume of distribution at steady state in rat; format: ADME; settings: in vivo, read-out: Vdss
[8] = Half life in rat; format: ADME; settings: in vivo
[9] = Oral bioavailability in rat; format: ADME, organism-based; settings: in vivo
[10] = target: T2, Glutamate NMDA receptor; GRIN1/GRIN2B; experiment: Positive allosteric modulation of recombinant human GluN1/GluN2B receptor stably expressed in HEK293 cells assessed as increase in glycine/L-glutamate-induced channel current at -70 mV holding potential by IonWork whole cell patch clamp method relative to control
Hippocampus [11] = experiment: Induction of synaptic plasticity in postnatal 60 to 90 day rat brain hippocampal slice assessed as change in theta burst stimulaiton-induced field potential potentiation at 1 uM treated 20 mins prior to theta burst stimulation by electrophysiological method; format: functional, tissue-based
Hippocampus [12] = experiment: Induction of synaptic plasticity in postnatal 120 to 150 day rat brain hippocampal slice assessed as stimulation of theta burst stimulaiton-induced field potential potentiation at 1 uM treated 20 mins prior to theta burst stimulation and measured after 60 mins by electrophysiological method; format: functional, tissue-based
[13] = target: T1, Glutamate NMDA receptor; GRIN1/GRIN2A; experiment: Potency index, ratio of 24(S)-hydroxycholesterol EC50 to test compound EC50 for positive allosteric modulation of recombinant human GluN1/GluN2A receptor stably expressed in HEK293 cells; format: cell-based
[14] = target: T2, Glutamate NMDA receptor; GRIN1/GRIN2B; experiment: Potency index, ratio of 24(S)-hydroxycholesterol EC50 to test compound EC50 for positive allosteric modulation of recombinant human GluN1/GluN2B receptor stably expressed in HEK293 cells; format: cell-based
[15] = Ratio of drug level in Sprague-Dawley rat brain to plasma at 10 mg/kg, ip measured after 1 hr; format: ADME, organism-based; settings: brain and plasma, read-out: BPR
[16] = Ratio of drug level in Sprague-Dawley rat brain to plasma at 2.5 mg/kg, iv measured after 1 hr; format: ADME, organism-based; settings: brain and plasma, read-out: BPR

Row | Structure (SMILES) | EC50 [1] [nM] | Emax [2] [%] | EC50 [3] [nM] | microsomal CLint [4] [µL/min/mg] | microsomal CLint [5] [µL/min/mg] | clearance [6] [mL/min/kg] | Vd [7] [L/kg] | half-life [8] [min] | bioavailability [9] [%] | Emax [10] [%] | Activity (Hippocampus [11]) | Activity (Hippocampus [12]) | Ratio EC50 [13] | Ratio EC50 [14] | Kp at 1 h [15] | Kp at 1 h [16]
1 | C[C@H](CC[C@@H](O)C1CCC1)[C@H]1CC[C@H]2[C@@H]3CC=C4C[C@@](C)(O)CC[C@]4(C)[C@H]3CC[C@]12C | 270 | 250 | 270 | < 10 | 25 | 88.3 | 2.9 | 50.4 | 18 | 410 | – | – | – | – | – | –
2 | C[C@H](CC[C@H](O)C1CC1)[C@H]1CC[C@H]2[C@@H]3CC=C4C[C@@](C)(O)CC[C@]4(C)[C@H]3CC[C@]12C | 320 | 230 | 170 | < 10 | 28 | – | – | – | – | 150 | – | – | – | – | – | –
3 | CC[C@H](O)CC[C@@H](C)[C@H]1CC[C@H]2[C@@H]3CC=C4C[C@@](C)(O)CC[C@]4(C)[C@H]3CC[C@]12C | 100 | 250 | 84 | 15 | 10 | – | – | – | – | 160 | – | – | – | – | – | –
4 | C[C@@H](CCC(C)(C)O)[C@H]1CC[C@H]2[C@@H]3CC=C4C[C@@](C)(O)CC[C@]4(C)[C@H]3CC[C@]12C | > 10000 | – | > 10000 | – | – | – | – | – | – | – | – | – | – | – | – | –
5 | C[C@H](CCC1(O)CC1)[C@H]1CC[C@H]2[C@@H]3CC=C4C[C@@H](O)CC[C@]4(C)[C@H]3CC[C@]12C | 900 | 280 | 310 | 10 | 35 | – | – | – | – | 280 | – | – | – | – | – | –
6 | CC[C@@H](O)CC[C@@H](C)[C@H]1CC[C@H]2[C@@H]3CC=C4C[C@@](C)(O)CC[C@]4(C)[C@H]3CC[C@]12C | 420 | 220 | 30 | < 10 | 25 | – | – | – | – | 130 | – | – | – | – | – | –
7 | C[C@H](CC(C)(C)O)[C@H]1CC[C@H]2[C@@H]3CC=C4C[C@@H](O)CC[C@]4(C)[C@H]3CC[C@]12C | > 10000 | – | > 10000 | 18 | 63 | – | – | – | – | – | – | – | – | – | – | –
8 | C[C@H](CCC(C)(C)O)[C@H]1CC[C@H]2[C@@H]3CC=C4C[C@@H](O)CC[C@]4(C)[C@H]3CC[C@]12C | 180 | 110 | 410 | 10 | 30 | – | – | – | – | 140 | inactive | Active | – | – | – | –
9 | C[C@H](CCCC(C)(C)O)[C@H]1CC[C@H]2[C@@H]3CC=C4C[C@@H](O)CC[C@]4(C)[C@H]3CC[C@]12C | > 10000 | – | > 10000 | 23 | 31 | 41.7 | 1.2 | 22.8 | 6 | 67 | – | – | – | – | – | –
10 | CC(C)[C@@H](O)CC[C@@H](C)[C@H]1CC[C@H]2[C@@H]3CC=C4C[C@@](C)(O)CC[C@]4(C)[C@H]3CC[C@]12C | 33 | 200 | 13 | < 10 | 28 | 51.7 | 3.7 | 96 | 15 | 230 | – | – | 4 | > 10 | 1.3 | –
11 | C[C@@H]([C@H]1CC[C@H]2[C@@H]3CC=C4C[C@@H](O)CC[C@]4(C)[C@H]3CC[C@]12C)C(C)(C)O | > 10000 | – | > 10000 | 6 | 48 | – | – | – | – | – | – | – | – | – | – | –
12 | CC(C)[C@H](O)CC[C@@H](C)[C@H]1CC[C@H]2[C@@H]3CC=C4C[C@@H](O)CC[C@]4(C)[C@H]3CC[C@]12C | 37 | 220 | 55 | 28 | 93 | – | – | – | – | 140 | – | – | – | – | – | –
13 | C[C@H](CC[C@H](O)C(F)(F)F)[C@H]1CC[C@H]2[C@@H]3CC=C4C[C@@](C)(O)CC[C@]4(C)[C@H]3CC[C@]12C | 220 | 260 | 110 | 4 | 12 | – | – | – | – | 170 | – | – | – | – | – | –
14 | CC(O)CC[C@@H](C)[C@H]1CC[C@H]2[C@@H]3CC=C4C[C@@H](O)CC[C@]4(C)[C@H]3CC[C@]12C (some centres undefined) | 320 | 150 | 140 | 7 | 17 | – | – | – | – | 180 | – | – | – | – | – | –
15 | CC(C)[C@H](O)CC[C@@H](C)[C@H]1CC[C@H]2[C@@H]3CC=C4C[C@@](C)(O)CC[C@]4(C)[C@H]3CC[C@]12C | 120 | 200 | 190 | < 10 | 11 | 38.3 | 3.1 | 132 | 25 | 230 | – | – | – | – | 0.8 | –
16 | C[C@H](CC[C@H](O)C1CCC1)[C@H]1CC[C@H]2[C@@H]3CC=C4C[C@@](C)(O)CC[C@]4(C)[C@H]3CC[C@]12C | 120 | 300 | 120 | < 10 | 31 | – | – | – | – | 530 | – | – | – | – | – | –
17 | C[C@H](O)CC[C@@H](C)[C@H]1CC[C@H]2[C@@H]3CC=C4C[C@@](C)(O)CC[C@]4(C)[C@H]3CC[C@]12C | > 10000 | – | 3000 | < 10 | 56 | – | – | – | – | 50 | – | – | – | – | – | –
18 | C[C@H](CCC1(O)CC1)[C@H]1CC[C@H]2[C@@H]3CC=C4C[C@@](C)(O)CC[C@]4(C)[C@H]3CC[C@]12C | 80 | 300 | 410 | 6 | 23 | – | – | – | – | 180 | – | – | – | – | – | –
19 | COC(C)(C)CC[C@@H](C)[C@H]1CC[C@H]2[C@@H]3CC=C4C[C@@](C)(O)CC[C@]4(C)[C@H]3CC[C@]12C | > 10000 | – | > 10000 | – | – | – | – | – | – | – | – | – | – | – | – | –
20 | C[C@H](CCCO)[C@H]1CC[C@H]2[C@@H]3CC=C4C[C@@H](O)CC[C@]4(C)[C@H]3CC[C@]12C | 3000 | 290 | > 10000 | 13 | 25 | – | – | – | – | – | – | – | – | – | – | –
21 | C[C@H](CC[C@@H](O)C1CC1)[C@H]1CC[C@H]2[C@@H]3CC=C4C[C@@](C)(O)CC[C@]4(C)[C@H]3CC[C@]12C | 77 | 220 | 190 | 10 | 20 | 68.3 | 4.4 | 108 | – | 280 | – | – | – | – | 3.2 | –
22 | C[C@H](CCC(C)(C)O)[C@H]1CC[C@H]2[C@@H]3CC=C4C[C@](C)(O)CC[C@]4(C)[C@H]3CC[C@]12C | > 10000 | – | 3900 | – | – | – | – | – | – | 160 | – | – | – | – | – | –
23 | CC(C)(O)CCC[C@H]1CC[C@H]2[C@@H]3CC=C4C[C@@](C)(O)CC[C@]4(C)[C@H]3CC[C@]12C | 550 | 120 | 160 | – | – | – | – | – | – | 120 | – | – | – | – | – | –
24 | C[C@H](CC[C@@H](O)C(F)(F)F)[C@H]1CC[C@H]2[C@@H]3CC=C4C[C@@](C)(O)CC[C@]4(C)[C@H]3CC[C@]12C | 30 | 150 | 310 | 3 | 9 | 31.7 | 2.8 | 114 | 70 | 230 | – | – | – | – | – | 1
25 | C[C@H](CC[C@@H](C)O)[C@H]1CC[C@H]2[C@@H]3CC=C4C[C@@](C)(O)CC[C@]4(C)[C@H]3CC[C@]12C | > 10000 | – | > 10000 | 11 | 67 | – | – | – | – | – | – | – | – | – | – | –
